The values that follow come from ChEMBL document CHEMBL1671857, “Inducible resistance of fish bacterial pathogens to the antimicrobial peptide cecropin B” (2008).

Active and inactive are the calls of the source.

A short description of assay [1]: Antimicrobial activity against Vibrio anguillarum 775 selected after 120 ug/ml of drug exposure. Format: functional. A digest of the protocol: (§1)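 Bacteria were grown 16 h in broth with cecropin B at a concentration chosen empirically to allow growth to mid-log (OD600 ~0.4). Cultures were then diluted to 1 × 10^7 CFU/ml and the MIC was determined by the 16-h OD570 growth-curve area method. Mean ± SD of three experiments, each in triplicate.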

Assay [2] has as its system Vibrio anguillarum 775. The assay can be described thus: Antimicrobial activity against Vibrio anguillarum 775 infected in medaka fish assessed as mortality at 120 ug/ml by immersion challenge assay. It is filed as functional. The method, boiled down: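 Groups of 20 medaka, 7–8 months old, were immersed 90 min in PBS (pH 7.3, 1.0% NaCl) containing 1 × 10^5 CFU/ml V. anguillarum, either unexposed or pre-exposed to 120 μg/ml cecropin B. Cumulative mortality was recorded over 14 days. Three separate experiments, mean ± SD.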

Assay [3] concerns Vibrio vulnificus. The assay is described as follows: Antimicrobial activity against Vibrio vulnificus assessed as reduced cell size at 70 ug/ml by SEM. Format: functional, organism-based. The method, boiled down:
(§2)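 Exponential-phase broth cultures, with or without prior cecropin B exposure, were adhered 10 min at room temperature to poly-L-lysine-coated chips. Chips were fixed in 2% glutaraldehyde in cacodylate buffer for 30 min, then in 1% osmium tetroxide overnight. Samples were dehydrated through an ethanol series, critical-point dried, gold sputter-coated and examined by scanning electron microscopy.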

Assay [4] concerns CHSE-214. The assay can be described thus: Antimicrobial activity against compound-exposed Vibrio anguillarum 775 infected in CHSE-214 cells assessed as increase in adhesion to cells at 120 ug/ml after 90 mins relative to control. Format: functional, cell-based. The method, boiled down:
(§3)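 CHSE-214 cells (CO2-independent medium, 10% FBS, 20°C, no antibiotics) at 80% confluence were incubated with mid-log V. anguillarum (unexposed or cecropin B-exposed) at an MOI of 100 for 0–90 min at ~22°C. Monolayers were washed twice in PBS and lysed with 1% Triton X-100, and lysates were plated. Adherent bacteria were counted per CHSE-214 cell.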

Assay [5] has as its system Vibrio vulnificus. The assay can be described thus: Antimicrobial activity against Vibrio vulnificus assessed as increase in bacterial survival at 100 ug/ml by broth culture growth inhibition assay. Format: functional, organism-based. A digest of the protocol:
(§4)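 Broth growth-inhibition assay in tryptic soy broth (1% NaCl for vibrios) at 25°C, 200 rpm. Cultures started at 1 × 10^7 CFU/ml and were mixed 1:1 with cecropin B-containing medium. OD570 was read every 4 h for 16 h. Fractional survival is the area under the growth curve (Simpson's rule) relative to the untreated control.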

The test system of assay [6] is CHSE-214. The assay is described as follows: Antimicrobial activity against compound-exposed Vibrio anguillarum 775 infected in CHSE-214 cells assessed as increase in adhesion to cells at 120 ug/ml after 30 mins relative to control. Format: functional, cell-based. A digest of the protocol:
as §3

In assay [7] the test system is Vibrio vulnificus. The assay is described as follows: Antimicrobial activity against Vibrio vulnificus selected after 70 ug/ml of drug exposure. Format: functional. The method, boiled down: as §1
In assay [8] the test system is Pseudomonas fluorescens. The assay can be described thus: Antimicrobial activity against Pseudomonas fluorescens. It is filed as functional. A digest of the protocol: (§5)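 Exponential-phase cultures (overnight broth diluted 1:1,000) in tryptic soy broth, with 1% NaCl added for vibrios, at 25°C. Cultures at 1 × 10^7 CFU/ml were mixed with an equal volume of medium containing cecropin B and shaken at 200 rpm. OD570 was read every 4 h over 16 h. Growth-curve area (Simpson's rule) was divided by the drug-free control to give a fractional area. MIC is the x-intercept of the trend line of fractional area versus concentration. Mean ± SD of three experiments, each in triplicate.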

Assay [9] deals with Vibrio vulnificus. The assay can be described thus: Antimicrobial activity against Vibrio vulnificus assessed as appearance of rugose membrane shape at 70 ug/ml by SEM. Format: functional, organism-based. The method, boiled down: as §2
The test system of assay [10] is Vibrio vulnificus. The assay can be described thus: Antimicrobial activity against Vibrio vulnificus. It is filed as functional. A digest of the protocol: as §5
Assay [11] has as its system CHSE-214. The assay is described as follows: Antimicrobial activity against compound-exposed Vibrio anguillarum 775 infected in CHSE-214 cells assessed as increase in adhesion to cells at 120 ug/ml after 60 mins relative to control. It is filed as functional, cell-based. The method, boiled down:
as §3

Assay [12] relates to Vibrio anguillarum 775. The assay can be described thus: Antimicrobial activity against Vibrio anguillarum 775 assessed as increase in bacterial survival at 100 ug/ml by broth culture growth inhibition assay. It is filed as functional. The method, boiled down:
as §4

Assay [13] concerns Vibrio anguillarum 775. The assay is described as follows: Antimicrobial activity against Vibrio anguillarum 775 assessed as reduction in extracellular product secreted by cells at 120 ug/ml. It is filed as functional. A digest of the protocol:
as §2

For assay [14], the system named is Yersinia ruckeri. The assay is described as follows: Antimicrobial activity against Yersinia ruckeri assessed as increase in bacterial survival at 100 ug/ml by broth culture growth inhibition assay. Format: functional. The method, boiled down:
as §4

For assay [15], the system named is Yersinia ruckeri. The assay is described as follows: Antimicrobial activity against Yersinia ruckeri assessed as appearance of ridges on outer surface of the bacterial cell at 90 ug/ml by SEM. It is filed as functional. The method, boiled down: as §2
The subject of assay [16] is Pseudomonas fluorescens. The assay is described as follows: Antimicrobial activity against Pseudomonas fluorescens selected after 20 ug/ml of drug exposure. It is filed as functional. A digest of the protocol:
as §1

For assay [17], the system named is Yersinia ruckeri. The assay is described as follows: Antimicrobial activity against Yersinia ruckeri. Format: functional. The method, boiled down:
as §5

Assay [18] in a line: Antimicrobial activity against Vibrio anguillarum 775. It is filed as functional. The method, boiled down:
as §5

Assay [19] can be described thus: Antimicrobial activity against Vibrio anguillarum 775 selected after passage with 120 ug/ml of compound. Format: functional.
Assay [20] relates to Vibrio vulnificus. The assay can be described thus: Antimicrobial activity against Vibrio vulnificus assessed as loss of flagella at 70 ug/ml by SEM. Format: functional, organism-based. A digest of the protocol: as §2

Broadly, the MIC is the smallest concentration in the dilution series that meets the test's criterion for growth inhibition. Read a high MIC as a need for much substance. Take “H-KWKVFKKIEKMGRNIRNGIVKAGPAIAVLGEAKAL-NH2 [CECROPIN B]”: the MIC in assay [1] came to 209 mg/L; in assay [7], 136 mg/L; in assay [8], 25 mg/L; in [10], 85 mg/L; in [16], 24 mg/L; in assay [17], 100 mg/L. In addition, the MIC in assay [18] was 147 mg/L; in [19], 142 mg/L. Also, the outcome in assay [2], in [3], in assay [4], in assay [5], in assay [6] and in assay [9] was inactive. The result in assay [11], in assay [12], in assay [13], in assay [14], in assay [15] and in [20] was inactive.
